According to ChEMBL document CHEMBL1129062, “6- and 7-substituted 2-[2'-(dimethylamino)ethyl]-1,2-dihydro-3H-dibenz[de,h] isoquinoline-1,3-diones: synthesis, nucleophilic displacements, antitumor activity, and quantitative structure-activity relationships” (J Med Chem, 1996):
Calls of active or inactive are those of the source. The rule behind the calls is not given here.

Experiments:
B16 [1] = experiment: Compound was tested against sc B16 melanoma cell line in mice at 15 mg/kg dosage.; format: functional; conditions: Mus musculus, route subcutaneous, read-out: TGI
A549 [2] = experiment: Compound was tested against A549 lung cancer cell line in the sulforhodamine B assay.; format: functional, cell-based; conditions: Homo sapiens
Outline: (§1)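 Sulforhodamine B assay. Cells plated at 50 000/well; drug added on day 2 at 10^1–10^-5 μg/mL in half-log steps from DMSO stock diluted in PBS, final DMSO ≤0.1%. After 8-day exposure at 37 °C, cells fixed with TCA at 4 °C for 1 h and stained 30 min with 0.4% SRB. Dye solubilized in 10 mM Tris and OD read at 564 nm. Six wells per concentration; IC50 averaged.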

MCF7 [3] = experiment: Tested against […] breast carcinoma (doxorubicin resistant) cell line in the sulforhodamine B assay.; format: functional, cell-based; conditions: Homo sapiens; outline: as §1
MCF7 [4] = experiment: Tested against […] breast carcinoma (sensitive) cell line in the sulforhodamine B assay.; format: functional, cell-based; conditions: Homo sapiens; outline: as §1
L1210 [5] = experiment: Inhibitory activity against sensitive L1210 cell lines; format: functional, cell-based; conditions: Mus musculus
Rattus norvegicus [6] = species on record: Rattus norvegicus; experiment: Cardiotoxicity by a neonatal rat heart myocyte assay; format: toxicity
Outline: (§2)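 Neonatal rat heart myocytes exposed to drug for 1 h. Read-out is the ATP/protein ratio relative to untreated control myocytes. IC50 is the 1-h concentration that reduces this ratio to 50% of control.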

Tumor cell line = experiment: An average for IC50 values in the two solid tumor cell lines.; format: functional, cell-based
WiDr [7] = experiment: Compound was tested against WiDr colon (sensitive) cell line in the sulforhodamine B assay.; format: functional, cell-based; conditions: Homo sapiens; outline: as §1
[8] = Toxicity ratio determined by the quotient of IC50 values in the myocytes divided by the average value in the three tumor lines.; format: functional
Outline: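 Ratio is the myocyte cardiotoxicity IC50 (1-h exposure, ATP/protein ratio versus untreated myocytes) divided by the mean IC50 in sensitive L1210 and the two human tumor lines, measured with continuous exposure.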

WiDr [9] = experiment: Compound was tested against WiDr colon carcinoma (resistant)cell line in the sulforhodamine B assay.; format: functional, cell-based; conditions: Homo sapiens; outline: as §1
P388 [10] = experiment: Compound was tested against P388 leukemia cell line in mice at 15 mg/kg dosage.; format: functional; conditions: Mus musculus
Outline: (§3)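 Male DBA/2J mice, 10 per group, inoculated ip on day 0 with 10^6 freshly harvested leukemia cells. Compound given ip in equal doses on days 1, 5 and 9; controls received saline ip on the same days. Highest dose set 10% below the acute LD10. %ILS = 100 × (treated − control)/control, using median life span per group; value reported at highest nontoxic dose.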

L1210 [11] = experiment: Compound was tested against L1210 leukemia cell line in mice at 15 mg/kg dosage.; format: functional; conditions: Mus musculus; outline: as §3
MCF7 [12] = experiment: Tested against […] breast carcinoma (mitoxantrone resistant)cell line in the sulforhodamine B assay.; format: functional, cell-based; conditions: Homo sapiens; outline: as §1
[13] = An average for IC50 values in the two solid tumor cell lines and sensitive L1210 leukemia cell line.; format: functional, cell-based
P388 [14] = experiment: Compound was tested against P388 leukemia at % increase in life span (ILS) in mice at 15 mg/kg dosage; Not active at highest dose tested (% ILS<25); format: functional, organism-based; set-up: dose 15 mg/kg; conditions: Mus musculus
L1210 [15] = experiment: Inhibitory activity against resistant murine leukemia L1210 cell lines.; format: functional, cell-based; conditions: Mus musculus
OVCAR-3 = experiment: Inhibitory activity against OVCAR-3 cell line; format: functional, cell-based; conditions: Homo sapiens
[16] = tested on: neonatal heart myocytes (Rattus norvegicus); experiment: Cardio toxicity was measured.
UACC-375 = experiment: Inhibitory activity against […] cell line; format: functional, cell-based; conditions: Homo sapiens
Rattus norvegicus [17] = species on record: Rattus norvegicus; experiment: Compound was tested for Cardiotoxicity by a neonatal rat heart myocyte assay.; format: functional; outline: as §2
L1210 [18] = experiment: Compound was tested against L1210 leukemia at % increase in life span (ILS) in mice at 8 mg/kg dosage; Not active; format: functional, organism-based; set-up: dose 8 mg/kg; conditions: Mus musculus
WiDr [19] = experiment: Compound tested against WiDr colon (sensitive) in the sulforhodamine B assay.; format: functional, cell-based; conditions: Homo sapiens; outline: as §1
A549 [20] = experiment: Compound tested against A549 lung carcinoma in the sulforhodamine B assay.; format: functional, cell-based; conditions: Homo sapiens; outline: as §1
WiDr [21] = experiment: Compound tested against WiDr colon carcinoma (resistant) in the sulforhodamine B assay.; format: functional, cell-based; conditions: Homo sapiens; outline: as §1
WiDr [22] = experiment: Tested against WiDr colon carcinoma (resistant) in the sulforhodamine B assay.; format: functional, cell-based; conditions: Homo sapiens; outline: as §1
B16 [23] = experiment: Compound was tested against sc B16 melanoma at % tumor growth inhibition(TGI) in mice at 3.2 mg/kg dosage.; format: functional; conditions: Mus musculus, route subcutaneous, read-out: TGI
P388 [24] = experiment: Compound was tested against P388 leukemia at % increase in life span (ILS) in mice at 1.6 mg/kg dosage.; format: functional; conditions: Mus musculus; outline: as §3
WiDr [25] = experiment: Tested against WiDr colon (sensitive) in the sulforhodamine B assay.; format: functional, cell-based; conditions: Homo sapiens; outline: as §1
L1210 [26] = experiment: Compound was tested against L1210 leukemia at % increase in life span (ILS) in mice at 1.6 mg/kg dosage.; format: functional; conditions: Mus musculus; outline: as §3
A549 [27] = experiment: Tested against A549 lung carcinoma in the sulforhodamine B assay.; format: functional, cell-based; conditions: Homo sapiens; outline: as §1
P388 [28] = experiment: Compound was tested against P388 leukemia at % increase in life span (ILS) in mice at 3 mg/kg dosage.; format: functional; conditions: Mus musculus; outline: as §3
B16 [29] = experiment: Compound were tested against sc B16 melanoma at % tumor growth inhibition(TGI) in mice at 3 mg/kg dosage.; format: functional; conditions: Mus musculus, route subcutaneous, read-out: TGI
L1210 [30] = experiment: Compound was tested against L1210 leukemia at % increase in life span (ILS) in mice at 8 mg/kg dosage.; format: functional; conditions: Mus musculus; outline: as §3
B16 [31] = experiment: Compound was tested against sc B16 melanoma at % tumor growth inhibition(TGI) in mice at 6 mg/kg dosage; no palpable tumor; format: functional; conditions: Mus musculus, route subcutaneous, read-out: TGI
P388 [32] = experiment: Compound was tested against P388 leukemia at % increase in life span (ILS) in mice at 5 mg/kg dosage.; format: functional; conditions: Mus musculus; outline: as §3
P388 [33] = experiment: Compound was tested against P388 leukemia at % increase in life span (ILS) in mice at 15 mg/kg dosage.; format: functional; conditions: Mus musculus; outline: as §3
WiDr [34] = experiment: Compound tested against WiDr colon carcinoma (resistant)cell line in the sulforhodamine B assay.; format: functional, cell-based; conditions: Homo sapiens; outline: as §1
A549 [35] = experiment: Compound was tested against A549 lung carcinoma cell line in the sulforhodamine B assay.; format: functional, cell-based; conditions: Homo sapiens; outline: as §1

Row | SMILES | IC50 (MCF7 [3]) [nM] | IC50 (MCF7 [4]) [nM] | IC50 (L1210 [5]) [nM] | IC50 (Rattus norvegicus [6]) [µM] | IC50 (Tumor cell line) [nM] | Toxicity ratio [8] | IC50 (MCF7 [12]) [nM] | IC50 [13] [nM] | IC50 (L1210 [15]) [nM] | IC50 (OVCAR-3) [nM] | IC50 (UACC-375) [nM] | IC50 (WiDr [22]) [nM] | IC50 (WiDr [25]) [nM] | IC50 (A549 [27]) [nM] | further results
1 | CN(C)CCN1C(=O)c2cccc3cc4ccccc4c(c23)C1=O [AZONAFIDE] | 70 | 18 | 7 | 1.98 | 64 | 44 | 20 | 45 | – | – | – | – | – | – | inhibition in vivo at 15 mg/kg (B16 [1]): 74%; IC50 (A549 [2]): 10 nM; IC50 (WiDr [7]): 13 nM; IC50 (WiDr [9]): 94 nM; ILS at 15 mg/kg (P388 [10]): 79%; ILS at 15 mg/kg (L1210 [11]): 72%
2 | Cc1ccc2c3c(c4ccccc4cc13)C(=O)N(CCN(C)C)C2=O | – | – | 6.8 | – | 179 | 8.1 | – | – | 27 | 217 | 141 | – | – | – | ILS (P388 [14]): inactive; IC50 [16]: 989 nM; IC50 (Rattus norvegicus [17]): 989 nM
3 | CN(C)CCOc1ccc2c3c(c4ccccc4cc13)C(=O)N(CCN(C)C)C2=O | 8.9 | 3.9 | 0.2 | 5.44 | 31 | 262 | 3.9 | 21 | 1.3 | 31 | 31 | – | – | – | ILS (L1210 [18]): inactive; IC50 (WiDr [19]): 2.4 nM; IC50 (A549 [20]): 0.58 nM; IC50 (WiDr [21]): 10 nM
4 | O=C1c2c(O)ccc(O)c2C(=O)c2c(NCCNCCO)ccc(NCCNCCO)c21 [MITOXANTRONE] | 72 | 8.7 | 9.7 | 7.74 | 27 | 368 | 41 | 21 | – | – | – | 488 | 8.1 | 3.1 | inhibition in vivo at 3.2 mg/kg (B16 [23]): 130%; ILS at 1.6 mg/kg (P388 [24]): 200%; ILS at 1.6 mg/kg (L1210 [26]): 150%
5 | CN(C)CCNc1ccc2c3c(c4ccccc4cc13)C(=O)N(CCN(C)C)C2=O | 14 | 1 | 0.04 | 4.19 | 37 | 171 | 1.9 | 25 | 0.04 | 63 | 11 | 14 | 1.7 | 0.43 | ILS at 3 mg/kg (P388 [28]): 44%; inhibition in vivo at 3 mg/kg (B16 [29]): 66%
6 | CCOc1ccc2c3c(c4ccccc4cc13)C(=O)N(CCN(C)C)C2=O | 18 | 11 | 8 | 1.78 | 10 | 192 | 14 | 9.3 | 6.7 | 0.8 | 19 | 63 | 17 | 2.9 | ILS at 8 mg/kg (L1210 [30]): 100%; inhibition in vivo at 6 mg/kg (B16 [31]): > 100%; ILS at 5 mg/kg (P388 [32]): 55%
7 | CN(C)CCN1C(=O)c2cccc3cc(N)cc(c23)C1=O [AMONAFIDE] | – | – | – | 48.4 | 2110 | 30 | – | 1610 | – | – | – | – | – | – | ILS at 15 mg/kg (P388 [33]): 88%
8 | CN(C)CCN1C(=O)c2ccc(I)c3cc4ccccc4c(c23)C1=O | 30 | 11 | 416 | 43.7 | 416 | 105 | 10 | 416 | 416 | 416 | 416 | – | – | – | IC50 (WiDr [34]): 620 nM; IC50 (A549 [35]): 10 nM; IC50 (WiDr [7]): 65 nM
